The list is not random: actives were taken first. Their share in the collection is about 6.4%.
EBV gp42 block = Epstein-Barr virus gp42 inhibitors, primary screen, biochemical, uHTS, fluorescence polarization | Glycoprotein 42 (Epstein-Barr virus (strain AG876)), Q1HVG2 | Fluorescence polarization binding assay, mP read-out | inhibition, % (tested at 21.74 µM) | 220,000 compounds, 0.42% hits; in the data active means inhibition above about 50%
Target sequence (Q1HVG2 whole entry, looked up): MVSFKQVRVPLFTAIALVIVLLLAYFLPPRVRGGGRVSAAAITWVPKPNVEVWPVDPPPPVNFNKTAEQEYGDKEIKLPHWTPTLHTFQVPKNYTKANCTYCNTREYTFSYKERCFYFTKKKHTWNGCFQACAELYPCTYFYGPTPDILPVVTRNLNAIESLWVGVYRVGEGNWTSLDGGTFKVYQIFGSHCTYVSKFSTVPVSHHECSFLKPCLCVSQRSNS
WT yeast gro inh = growth inhibition of WT strain, primary screen, mitochondrial fusion inhibitor project, WT and mutant strains, chemical genetic | mitochondrial fusion phenotypic screen | AID 1362, 2008 | 190,000 compounds, 2.1% hits | inhibition, % at 10 µM; in the data active means inhibition above about 58%; tested in S. cerevisiae
MPTP inh = mitochondrial permeability transition pore inhibitors, primary screen, biochemical, isolated mouse mitochondria, absorbance; 360,000 compounds, 1.4% hits; Ca2+ swelling absorbance, 30 min; inhibition, % at 10 µM;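 active means inhibition of 50% or more, scaled per plate between neutral and stimulator controls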;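 further: 0% = DMSO wells given calcium and 100% = 1 mM EGTA wells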
NR3A LBD binder = binders of NR3A ligand-binding domain, primary screen, biophysical, differential scanning fluorimetry, uHTS; Glutamate receptor ionotropic, NMDA 3A (GRIN3A) ligand-binding domain; NR3A LBD differential scanning fluorimetry, Tm shift; 0% = protein alone, 100% = glycine-bound protein; Tm shift relative to glycine control, % at 25 µM; 340,000 compounds, 2.5% hits; AID 1259313, 2017;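 active means melting temperature shift of at least 10% of the positive control shift, at one fixed dose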
Tb MetRS inh = T. brucei MetRS inhibitors, primary screen, biochemical, luminescence; methionyl-tRNA synthetase (Trypanosoma brucei brucei); purified T. brucei MetRS, ATP depletion, Kinase-Glo luminescence; 360,000 compounds, 0.4% hits; AID 624268, 2012; inhibition, % at 11.9 µM;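 active means inhibition above a per-plate cutoff of the control wells' mean inhibition plus 3 SD, cut at about 5.5% in these data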;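 further: 0% = DMSO wells median and 100% = median of wells with control inhibitor compound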
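Dosing: 11.9 µM single point; system: parasite MetRS enzyme; technique: luminescence of leftover ATP; times: 15 min enzyme-compound preincubation, 2 h reaction, 10 min detection, 25 °C; replicates: each compound tested once; read-out basis: percent inhibition relative to median high and low control wells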
CHOP inhibitor = inhibitors of CHOP promoter induction, primary screen, cell-based, unfolded protein response, luciferase reporter | 220,000 compounds, 3.8% hits | inhibition, % at 10 µM | CHO-K1 CHOP-promoter luciferase, tunicamycin-induced, 15-18 h;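 active means compounds that reduced the stress-induced luciferase reporter signal by more than about 70% of percent inhibition, limit read from the data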;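 further: 0% = tunicamycin plus vehicle and 100% = wells without tunicamycin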
* marks the source's active call; other numbers are inactive results.

Screening O=C(Cc1cccs1)N=Nc1c(O)[nH]c2ccccc12 returned EBV gp42 block -0.2, MPTP inh 1.6, NR3A LBD binder -2.2, Tb MetRS inh -0.8 and CHOP inhibitor -45.9.
CCN(CC)c1ccc(/C=c2\sc3nc4ccccc4n3c2=O)c(O)c1 was read as EBV gp42 block 47.5, WT yeast gro inh 45.4, MPTP inh 4.2, NR3A LBD binder 1.0, Tb MetRS inh 0.4 and CHOP inhibitor 50.0.
N=c1n(CC(=O)c2ccc([N+](=O)[O-])cc2)c2ccccc2n1Cc1ccccc1Cl was read as EBV gp42 block -23.7, WT yeast gro inh 4.9, MPTP inh 4.5, NR3A LBD binder -3.9, Tb MetRS inh -1.5 and CHOP inhibitor 35.3.
`COC(=O)C1=CN(CCOC23CC4CC(CC(C4)C2)C3)C=C(C(=O)OC)C1c1ccsc1` gave EBV gp42 block -9.2, WT yeast gro inh 67.8*, MPTP inh 2.0, NR3A LBD binder -0.3, Tb MetRS inh -0.8 and CHOP inhibitor 37.5.
Cc1ccc(-n2c(=O)[nH]cc(C(=O)Nc3ccc4c(c3)OCO4)c2=O)cc1C was read as WT yeast gro inh 22.9, MPTP inh 1.0, NR3A LBD binder 0.4 and Tb MetRS inh -0.3.
For Oc1[nH]c2ccc(Br)cc2c1N=Nc1ccc(F)cc1 the results were MPTP inh 1.6, NR3A LBD binder 29.9* and Tb MetRS inh -0.6.
Screening O=C(Cc1ccc([N+](=O)[O-])cc1)Nc1ccc(Br)cn1 returned MPTP inh -1.4, NR3A LBD binder -0.7 and Tb MetRS inh -2.5.
`CCCOc1ccc(-c2c(C(=O)N/N=C/c3ccccc3)nnn2-c2nonc2N)cc1` gave EBV gp42 block -13.6, MPTP inh 1.0, NR3A LBD binder 8.6, Tb MetRS inh 1.0 and CHOP inhibitor 6.5.
Screening CCOC(=O)C1CC(c2ccc(Cl)cc2)=NNC1=O (stereo not given) returned EBV gp42 block 1.9, WT yeast gro inh -2.7, MPTP inh 0.4, NR3A LBD binder -2.5, Tb MetRS inh -0.3 and CHOP inhibitor 23.4.
For Cc1ccnc(NC(=O)/C=C/c2ccccc2[N+](=O)[O-])c1 the results were EBV gp42 block -0.2, WT yeast gro inh 3.3 and CHOP inhibitor 21.0.
For O=C(O)c1cn(-c2ccc(N3CCCC3)c(F)c2)c2c(F)c(F)c(F)cc2c1=O the results were EBV gp42 block 12.0, WT yeast gro inh 78.0*, MPTP inh -4.4, NR3A LBD binder 0.8, Tb MetRS inh -0.4 and CHOP inhibitor -9.0.
For CC1(C)C(c2ccc(Cl)cc2)=[N+]([O-])C2(CCCC/C2=N\O)N1O (stereo not given) the results were EBV gp42 block -9.8, WT yeast gro inh 19.4, MPTP inh 1.5, NR3A LBD binder -4.0, Tb MetRS inh -0.1 and CHOP inhibitor -1.6.
`O=C(COc1ccc(Cl)cc1Br)NC(=O)NCc1ccccc1` gave EBV gp42 block 10.9, WT yeast gro inh 3.4, MPTP inh 6.6, NR3A LBD binder -6.3, Tb MetRS inh -0.3 and CHOP inhibitor 84.2*.
Screening Cc1ccc(NC(=O)c2ccc(NC3=NC4CS(=O)(=O)CC4S3)cc2)cc1 (stereo not given) returned MPTP inh 0.1, NR3A LBD binder 1.2 and Tb MetRS inh -0.6.
For CC(C)(C)c1cc(CN2CCCCC2)cc(C(C)(C)C)c1O the results were EBV gp42 block 0.1, WT yeast gro inh -4.7 and CHOP inhibitor 43.0.
Screening Cc1ccc2nc(/C=C/c3cccc(F)c3)ccc2c1 returned EBV gp42 block -2.6, WT yeast gro inh 2.1, MPTP inh 0.8, NR3A LBD binder -29.9, Tb MetRS inh -0.4 and CHOP inhibitor 95.5*.
For C=CCc1c(C)nc(-c2ccccc2)nc1N/N=C/c1ccccc1 the results were EBV gp42 block 9.4, WT yeast gro inh 37.9, MPTP inh 2.6, NR3A LBD binder 0.1, Tb MetRS inh -0.1 and CHOP inhibitor 32.2.
CCc1ccc(NC(=O)CCc2nnc3ccc(N4CCC5(CC4)OCCO5)nn23)cc1 was read as MPTP inh -1.2, NR3A LBD binder 10.8* and Tb MetRS inh -0.4.
For CC1(C)C(=O)OC(c2cccn2-c2cccc([N+](=O)[O-])c2)C2(CCCCC2)C1=O (stereo not given) the results were EBV gp42 block -12.9, WT yeast gro inh 77.8* and CHOP inhibitor 41.0.
Screening COc1ccc(/C=N/NC(=O)c2[nH]nc3c2CCc2ccccc2-3)cc1OC returned EBV gp42 block -28.0, WT yeast gro inh 5.2, MPTP inh 3.0, NR3A LBD binder 33.6*, Tb MetRS inh 1.2 and CHOP inhibitor -10.2.
Screening O=C1c2ccccc2C(=O)N1CCc1ccccc1 returned MPTP inh -1.0, NR3A LBD binder -0.5 and Tb MetRS inh -0.8.
Screening Cc1cc(C)c2c(c1)/C(=c1/sc3n(c1=O)CN(c1ccccc1)CN=3)C(=O)N2 returned EBV gp42 block -6.9, MPTP inh -4.7, NR3A LBD binder 0.9, Tb MetRS inh -0.3 and CHOP inhibitor 81.1*.
For N#C/C(=C/c1ccco1)C(N)=S the results were EBV gp42 block -2.5, MPTP inh -0.6, NR3A LBD binder -11.1, Tb MetRS inh 1.0 and CHOP inhibitor 7.3.
Screening COc1ccc(-c2noc(-c3ccccc3-c3ccccc3)n2)cc1OC returned EBV gp42 block -20.1, WT yeast gro inh 75.1*, MPTP inh 4.7, NR3A LBD binder 4.2, Tb MetRS inh -0.5 and CHOP inhibitor -8.6.
Screening COc1ccc(C(=O)Nc2cnccn2)cc1[N+](=O)[O-] returned MPTP inh -0.1, NR3A LBD binder 1.7 and Tb MetRS inh -0.4.
`COc1ccccc1-c1ccc(SCc2cccc(F)c2)nn1` gave EBV gp42 block -20.0, WT yeast gro inh 50.2, MPTP inh 0.2, NR3A LBD binder 0.7, Tb MetRS inh -0.4 and CHOP inhibitor 20.5.
For Cc1cccc(-c2cc(C(=O)Nc3sc(C)c(C)c3C(N)=O)c3ccccc3n2)c1 the results were EBV gp42 block -30.2, WT yeast gro inh -5.2, MPTP inh -0.8, NR3A LBD binder 14.7*, Tb MetRS inh -1.7 and CHOP inhibitor 21.3.
Screening COc1ccccc1N=Cc1nc(-c2ccccc2)oc1OC(C)=O returned EBV gp42 block -0.7, WT yeast gro inh 8.5, MPTP inh 22.4, NR3A LBD binder -0.8, Tb MetRS inh -1.0 and CHOP inhibitor 44.7.

From PubChem
